Active and inactive are the calls of the source.
Tests used:
[1] = molecular target: T1, Cannabinoid receptor 2 (Homo sapiens, UniProt P34972); assay: Antagonist activity at human recombinant […] receptor expressed in CHO cells at 1 uM after 1 hr by [35S]GTPgammaS binding assay; format: functional, cell-based
[2] = molecular target: Cannabinoid receptor 1 (Homo sapiens) (UniProt P21554); assay: Induction of human CB1 receptor internalization expressed in HEK293 cells at 10 uM relative to CP55940; format: cell-based
Method in brief: (§1)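 Cells stably expressing human CB1 or human CB2 receptors, exposed to test compound alone. […] Mean of two determinations.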

[3] = molecular target: Cannabinoid receptor 1 (Rattus norvegicus, UniProt P20272); assay: Displacement of [3H]-CP55940 from CB1 receptor in rat brain homogenate after 1.5 hrs by microbeta liquid scintillation counting analysis; format: tissue-based; details: read-out: Ki
Method in brief: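 Membranes from rat brain homogenate (CB1) or HEK293 cells expressing human CB2. […] GF/B filtration, then scintillation counting. […] IC50 by three-parameter logistic fit, Ki by Cheng-Prusoff. Three experiments in triplicate.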

[4] = molecular target: T1, Cannabinoid receptor 2; assay: Displacement of [3H]-CP55940 from human CB2 receptor expressed in HEK293 cells after 1.5 hrs by microbeta liquid scintillation counting analysis; format: cell-based; details: read-out: Ki
Method in brief: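 Membranes from rat brain homogenate (CB1) or HEK293 cells expressing human CB2. GF/B filtration, then scintillation counting. IC50 by three-parameter logistic fit, Ki by Cheng-Prusoff. Three experiments in triplicate.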

[5] = molecular target: T1, Cannabinoid receptor 2; assay: Induction of human CB2 receptor internalization expressed in HEK293 cells at 10 uM relative to CP55940; format: cell-based; method in brief: as §1
[6] = tested on: Rattus norvegicus; assay: Antiallodynic activity in ip dosed Sprague-Dawley rat spinal nerve ligation model of neuropathic pain assessed as reduction of tactile allodynia; format: functional, organism-based
Method in brief: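 Male Sprague Dawley rats, 120–150 g. Left L5/L6 spinal nerves ligated under isoflurane; tested three weeks later. Single i.p. bolus, 5–20 mg/kg, in 30% hydroxypropyl-β-cyclodextrin in PBS, prepared within 1 h before injection. Paw withdrawal threshold by von Frey filaments, 50% threshold by up-down method. Seven rats per group. Repeated-measures ANOVA with Dunnett's test vs time 0.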

[7] = molecular target: T1, Cannabinoid receptor 2; assay: Agonist activity at human recombinant CB2 receptor expressed in CHO cells after 1 hr by [35S]GTPgammaS binding assay; format: functional, cell-based
[8] = Selectivity ratio of Ki for rat CB1 receptor to Ki for human CB2 receptor
[9] = molecular target: T1, Cannabinoid receptor 2; assay: Agonist activity at human recombinant CB2 receptor expressed in CHO cells after 1 hr by [35S]GTPgammaS binding assay relative to CP55940; format: functional, cell-based
Method in brief: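 Membranes from CHO cells expressing hCB1 or hCB2, preincubated at least 15 min on ice with 30 μM GDP solution. GTP-γ-[35S] with WGA-PVT SPA beads. Eight concentrations, 0.001–10 μM, in duplicate. Incubated 1 h at room temperature, centrifuged, then a further 1 h before counting. […] Mean of two determinations.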

[10] = molecular target: T1, Cannabinoid receptor 2; assay: Agonist activity at human recombinant […] receptor expressed in CHO cells at 1 uM after 1 hr by [35S]GTPgammaS binding assay; format: functional, cell-based

T1 sequence (P34972 whole entry): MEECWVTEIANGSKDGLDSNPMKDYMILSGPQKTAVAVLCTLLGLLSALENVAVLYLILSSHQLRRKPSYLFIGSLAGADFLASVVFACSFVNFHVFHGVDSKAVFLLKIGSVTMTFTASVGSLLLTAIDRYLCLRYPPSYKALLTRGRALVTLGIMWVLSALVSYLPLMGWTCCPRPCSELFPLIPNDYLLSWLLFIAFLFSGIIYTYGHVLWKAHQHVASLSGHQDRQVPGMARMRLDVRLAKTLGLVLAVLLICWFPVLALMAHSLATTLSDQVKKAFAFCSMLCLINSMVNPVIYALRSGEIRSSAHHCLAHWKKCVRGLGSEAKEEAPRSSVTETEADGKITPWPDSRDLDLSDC
Sequence of Cannabinoid receptor 1 (P20272 whole entry): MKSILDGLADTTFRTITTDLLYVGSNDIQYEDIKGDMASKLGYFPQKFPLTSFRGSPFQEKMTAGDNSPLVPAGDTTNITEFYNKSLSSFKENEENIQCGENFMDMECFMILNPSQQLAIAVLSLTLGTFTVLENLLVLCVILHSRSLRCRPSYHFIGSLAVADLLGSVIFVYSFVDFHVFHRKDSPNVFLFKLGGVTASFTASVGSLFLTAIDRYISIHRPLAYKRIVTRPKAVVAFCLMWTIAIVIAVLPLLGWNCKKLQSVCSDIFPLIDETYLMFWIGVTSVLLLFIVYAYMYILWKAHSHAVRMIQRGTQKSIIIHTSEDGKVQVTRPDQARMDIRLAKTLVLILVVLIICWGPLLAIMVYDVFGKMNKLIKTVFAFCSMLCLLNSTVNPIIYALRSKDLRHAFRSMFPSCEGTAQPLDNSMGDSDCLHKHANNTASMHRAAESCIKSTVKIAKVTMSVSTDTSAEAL
Sequence of Cannabinoid receptor 1 (Homo sapiens) (P21554 whole entry): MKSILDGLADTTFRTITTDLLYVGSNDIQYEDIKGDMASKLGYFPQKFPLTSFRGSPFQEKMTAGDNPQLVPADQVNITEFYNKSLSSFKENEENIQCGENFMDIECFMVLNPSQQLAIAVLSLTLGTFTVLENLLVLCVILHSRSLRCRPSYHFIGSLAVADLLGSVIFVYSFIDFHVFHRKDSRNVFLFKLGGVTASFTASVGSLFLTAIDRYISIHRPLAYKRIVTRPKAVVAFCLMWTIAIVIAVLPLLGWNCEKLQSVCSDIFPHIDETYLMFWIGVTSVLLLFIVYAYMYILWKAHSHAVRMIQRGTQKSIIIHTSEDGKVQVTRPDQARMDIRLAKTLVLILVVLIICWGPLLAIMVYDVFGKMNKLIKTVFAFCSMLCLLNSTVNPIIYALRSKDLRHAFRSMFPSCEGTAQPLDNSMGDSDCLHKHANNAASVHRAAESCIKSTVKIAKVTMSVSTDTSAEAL

CS(=O)(=O)NCCCn1c2ccccc2c2cc(C(=O)N3CCCCC3)ccc21
Activity [1]: inactive | Activity [2]: 54.1% | Ki [3]: 1470 nM | Ki [4]: 62 nM | Activity [5]: 116% | Activity [6]: Dose-dependent effect | EC50 [7]: 7.3 nM | Ratio Ki [8]: 23.7 | Emax [9]: 59.6% | Activity [10]: inactive

Source: ChEMBL document CHEMBL2440006, “Mastering tricyclic ring systems for desirable functional cannabinoid activity” (Eur J Med Chem, 2013)
